According to the RNAGym collection of RNA variant scans (doi:10.1126/science.aae0568):
Fewer inactive variants are shown than the library holds.

B1: tRNA (parent)
chain: GUUCCGUUGGCGUAAUGGUAACGCGUCUCCCUCCUAAGGAGAAGACUGCGGGUUCGAGUCCCGUACGGAACG

Variants of: B1
Experiment: yeast fitness relative to wild type (ratio to wild type); higher = fitter; tRNA-Arg(CCU), competitive growth, 37 C, YPD
Method in brief: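 Start and end populations of a pooled competition were compared by 100-nucleotide paired-end sequencing of gene amplicons. The Saccharomyces cerevisiae strains carried tRNA-Arg(CCU) gene variants at the native genomic locus, synthesised with a 3% per-site mutation rate at 69 sites, and competed in YPD at 37°C for 24 hours in six parallel replicates. Darwinian fitness relative to wild type was based on the change in genotype frequencies. Genotypes required ≥ 100 starting reads, and estimates < 0.5 were set to 0.5.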

**Q.** For C4G C49G U64G A65G A70U, which yeast fitness is on record?
**A.** ≤ 0.5

**Q.** Which yeast fitness does the source give for U8A U16G here?
**A.** 0.628

**Q.** With U3C C5G A15C C27G A69U as the variant, how does the yeast fitness read?
**A.** ≤ 0.5

**Q.** For G23C G25A C30G A65C, which yeast fitness is on record?
**A.** ≤ 0.5

**Q.** For C11G C30U A45G A57U C62U, which yeast fitness is on record?
**A.** ≤ 0.5

**Q.** For G9C U35A A45C U47G C62G A65C, which yeast fitness is on record?
**A.** ≤ 0.5

**Q.** For G12A C22A A57C U64A, which yeast fitness is on record?
**A.** ≤ 0.5

**Q.** Which yeast fitness does the source give for G18A C60U A65G here?
**A.** ≤ 0.5

**Q.** For G9A G51A, which yeast fitness is on record?
**A.** 0.919

**Q.** Which yeast fitness does the source give for G10A C29A here?
**A.** 0.574

**Q.** With C24U G44A U54G G67A as the variant, how does the yeast fitness read?
**A.** ≤ 0.5

**Q.** With G44C C62U A69C as the variant, how does the yeast fitness read?
**A.** 0.696

**Q.** Which yeast fitness does the source give for A20G C31A here?
**A.** 0.8

**Q.** For U8A G18C C27U C46A G50A C62U, which yeast fitness is on record?
**A.** ≤ 0.5

**Q.** Which yeast fitness does the source give for U35A A40U A42U C55G here?
**A.** ≤ 0.5

**Q.** With U35A C66U A69U as the variant, how does the yeast fitness read?
**A.** ≤ 0.5

**Q.** For C5G C33U, which yeast fitness is on record?
**A.** 0.673

**Q.** With C55A G67C as the variant, how does the yeast fitness read?
**A.** 0.686

**Q.** With G44A U54A as the variant, how does the yeast fitness read?
**A.** 0.61

**Q.** For G6A A21C C33G A45C G50C, which yeast fitness is on record?
**A.** 0.515

**Q.** For G9C A15G A21G G48A C49G C60A, which yeast fitness is on record?
**A.** ≤ 0.5

**Q.** For U2G C55A C60G C62G, which yeast fitness is on record?
**A.** ≤ 0.5

**Q.** With C30A C31G as the variant, how does the yeast fitness read?
**A.** 1

**Q.** With U2A U28C G39A C62U A65U as the variant, how does the yeast fitness read?
**A.** ≤ 0.5

**Q.** With C4A C11A G39A G41C C46A G68A as the variant, how does the yeast fitness read?
**A.** ≤ 0.5

**Q.** With U32C G44A as the variant, how does the yeast fitness read?
**A.** 1.03

**Q.** With C22A C27G G68U as the variant, how does the yeast fitness read?
**A.** ≤ 0.5

**Q.** With G12C C24A C55U as the variant, how does the yeast fitness read?
**A.** ≤ 0.5

**Q.** With C22U C60G A70G as the variant, how does the yeast fitness read?
**A.** ≤ 0.5

**Q.** With A42U A65U as the variant, how does the yeast fitness read?
**A.** 0.741

**Q.** With G17A A45C as the variant, how does the yeast fitness read?
**A.** 0.735

**Q.** Which yeast fitness does the source give for U16G C34U C46G U59A here?
**A.** ≤ 0.5

**Q.** With G6A G51A C60G as the variant, how does the yeast fitness read?
**A.** ≤ 0.5

**Q.** For C46A G52C G63A A65U, which yeast fitness is on record?
**A.** ≤ 0.5

**Q.** With U53A G68A as the variant, how does the yeast fitness read?
**A.** 0.574

**Q.** Which yeast fitness does the source give for C29G U59C here?
**A.** 0.606

**Q.** Which yeast fitness does the source give for A20C A21G C24U U26C here?
**A.** ≤ 0.5

**Q.** For A20U G23A C27U A65G G68C, which yeast fitness is on record?
**A.** ≤ 0.5

**Q.** Which yeast fitness does the source give for C24U C34U A40G C55G here?
**A.** ≤ 0.5

**Q.** For C22G C24U G44A U53G, which yeast fitness is on record?
**A.** 0.521

**Q.** For C4A G17C G56A, which yeast fitness is on record?
**A.** ≤ 0.5

**Q.** With G6A A15C C33G A36C as the variant, how does the yeast fitness read?
**A.** ≤ 0.5

**Q.** For A21G C49U C62A, which yeast fitness is on record?
**A.** 0.602

**Q.** With U28A C49G as the variant, how does the yeast fitness read?
**A.** 0.818

**Q.** For C27A A45C G50C A65C, which yeast fitness is on record?
**A.** ≤ 0.5

**Q.** For U13A G44C, which yeast fitness is on record?
**A.** 0.94

**Q.** Which yeast fitness does the source give for U8A C33U A36U A70G here?
**A.** ≤ 0.5

**Q.** Which yeast fitness does the source give for C5U A40G G50C A57C G58C here?
**A.** ≤ 0.5

**Q.** For U16A C33A U53A G63A, which yeast fitness is on record?
**A.** ≤ 0.5

**Q.** For G9A A20U A21U, which yeast fitness is on record?
**A.** ≤ 0.5

**Q.** Which yeast fitness does the source give for G41C A65U here?
**A.** 0.858

**Q.** With C4U C29G G38C as the variant, how does the yeast fitness read?
**A.** 0.621

**Q.** With C30U A45G G58A as the variant, how does the yeast fitness read?
**A.** 0.663

**Q.** Which yeast fitness does the source give for G9A C11A C30A A42C here?
**A.** 0.531

**Q.** With G17C A45C G48A U59A as the variant, how does the yeast fitness read?
**A.** 0.622

**Q.** Which yeast fitness does the source give for C5G C62U C66G here?
**A.** 0.641

**Q.** With C5U C55U G67C as the variant, how does the yeast fitness read?
**A.** ≤ 0.5

**Q.** With G6C C24A G58C A65C as the variant, how does the yeast fitness read?
**A.** ≤ 0.5

**Q.** Which yeast fitness does the source give for U35C U59A here?
**A.** 0.878

**Q.** For G9C C11G C24U, which yeast fitness is on record?
**A.** ≤ 0.5

**Q.** For C33A C55G A69C, which yeast fitness is on record?
**A.** ≤ 0.5

**Q.** With G6C C31A G38A A65G as the variant, how does the yeast fitness read?
**A.** ≤ 0.5

**Q.** For G12A G48C G68C A70U, which yeast fitness is on record?
**A.** ≤ 0.5

**Q.** Which yeast fitness does the source give for U3C U64A here?
**A.** 0.792

**Q.** For C4G G41A C66U, which yeast fitness is on record?
**A.** 0.525

**Q.** Which yeast fitness does the source give for U3C A70C here?
**A.** 0.993

**Q.** Which yeast fitness does the source give for C24G C31U A37G G50C A57U here?
**A.** 0.648

**Q.** For C5U A14G G50C C55U A57G G68A, which yeast fitness is on record?
**A.** ≤ 0.5

**Q.** For U2A C49U A57U, which yeast fitness is on record?
**A.** ≤ 0.5

**Q.** With G38C A40U G67A as the variant, how does the yeast fitness read?
**A.** ≤ 0.5

**Q.** With A20C C29U C31G C61G as the variant, how does the yeast fitness read?
**A.** ≤ 0.5

**Q.** With G25C G58C G68A as the variant, how does the yeast fitness read?
**A.** 0.639

**Q.** With U19A G63A as the variant, how does the yeast fitness read?
**A.** 0.952

**Q.** Which yeast fitness does the source give for A14U U47A C61A here?
**A.** ≤ 0.5

**Q.** For U2C G6A C11U, which yeast fitness is on record?
**A.** 0.587

**Q.** For G38C G58C U64A, which yeast fitness is on record?
**A.** 0.621

**Q.** With U16C C22U as the variant, how does the yeast fitness read?
**A.** 0.741

**Q.** For C5U C30G C31A G63C, which yeast fitness is on record?
**A.** ≤ 0.5

**Q.** With U8C A20U C30G A37G G44A as the variant, how does the yeast fitness read?
**A.** ≤ 0.5

**Q.** Which yeast fitness does the source give for A57U C61A here?
**A.** 0.528

**Q.** Which yeast fitness does the source give for C5G C11U A42G C49U A70U here?
**A.** 0.588

**Q.** With U28C C61A as the variant, how does the yeast fitness read?
**A.** 0.765

**Q.** For C31U C33G C49A G51A, which yeast fitness is on record?
**A.** 0.563

**Q.** For G23C C27G C31U, which yeast fitness is on record?
**A.** ≤ 0.5
